A short description of data set [1]: Growth inhibition of human YD38 cells measured after 4 days by MTT assay. The format is functional. To be noted: 96 h. On the technique in general: Tetrazolium assays rely on reduction of a dye to a coloured formazan, in cell work by metabolically active cells.
Data set [2] in a line: Ratio of IC50 for human HT-29 cells to IC50 for leucine uptake at LAT1 in human HT-29 cells.
Data set [3] has as its target T1, Large neutral amino acids transporter small subunit 1 (Homo sapiens, UniProt Q01650). Nature of the data set: Inhibition of [14C]-L-leucine uptake at LAT1 in human YD-38 cells after 1 hr by liquid scintillation counting. In kind it is cell-based.
Data set [4] is described as follows: Ratio of IC50 for human YD-38 cells to IC50 for leucine uptake at LAT1 in human YD-38 cells.
The test system of another data set is HT-29. In words: Growth inhibition of human HT-29 cells measured after 96 hrs by Coulter counter based cell counting method. The format is functional. Conditions: HT-29, 96 h.
In data set [5] the target is T1, Large neutral amino acids transporter small subunit 1. In words: Inhibition of LAT1 in human MCF7 cells assessed as potentiation of cisplatin-induced antiproliferative activity by measuring reduction in cell viability at 100 uM measured after 24 hrs by resazurin dye-based fluorimetric analysis. The method in brief: (§1)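 MCF-7 cells seeded 2 × 10^4/well on collagen-coated plates, treated one day later in growth medium with inhibitor (25 or 100 µM) plus bestatin or cisplatin (100 µM) for up to 3 days. Viability read daily by resazurin fluorescence (ex 560/em 590 nm). Viability is treated relative to untreated control. Mean ± SD, n=3.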

For data set [6] the target is unchanged. In words: Inhibition of LAT1 in human MCF7 cells assessed as potentiation of cisplatin-induced antiproliferative activity by measuring reduction in cell viability at 100 uM measured after 48 hrs by resazurin dye-based fluorimetric analysis. The method in brief:
as §1
In general terms: Alamar Blue is a resazurin reagent that responds to reducing activity.

In data set [7] the test system is MCF7. In words: Antiproliferative activity against human MCF7 cells assessed as reduction in cell viability measured after 72 hrs by resazurin dye-based fluorimetric analysis. The format is functional. To be noted: for pIC50: MCF7, 72 h. The method in brief:
(§2)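 MCF-7 cells were seeded at 2 × 10^4 cells/well on collagen-coated plates and treated one day later. Agents were given alone or combined (25 or 100 µM with 100 µM partner drug) in growth medium for 3 days. Viability was read daily by resazurin fluorescence (ex 560/em 590 nm) and expressed relative to untreated controls.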

The target of data set [8] is T1, Large neutral amino acids transporter small subunit 1. In words: Drug uptake in human MCF7 cells assessed as LAT1 mediated drug transport per mg of protein at 100 uM after 30 mins by HPLC analysis. In kind it is ADME, cell-based. To be noted: mcf7, 0.5 h. The procedure, abridged: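 MCF-7 monolayers were incubated with 100 µM compound in HBSS at 37 °C for 5 or 30 min. Cells got three washes with ice-cold or warm (37 °C) HBSS; in the warm 30 min arm they were washed after 5 min and again after 30 min. Lysates (0.1 M NaOH) were quantified by HPLC-UV against a spiked lysate standard curve and normalised to protein (Bio-Rad assay).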

Data set [9] shares this target. Nature of the data set: Inhibition of LAT1 in human MCF7 cells assessed as potentiation of bestatin-induced antiproliferative activity by measuring reduction in cell viability at 100 uM measured after 24 hrs by resazurin dye-based fluorimetric analysis. The method in brief: as §1
Data set [10] has as its system MCF7. In words: Antiproliferative activity against human MCF7 cells assessed as reduction in cell viability at 100 measured after 72 hrs by resazurin dye-based fluorimetric analysis. The format is functional. The procedure, abridged:
as §2

The target in data set [11] is T1, Large neutral amino acids transporter small subunit 1. In words: Potency index, ratio of IC50 for 2-amino-2-norbornanecarboxylic acid to IC50 for test compound for inhibition of [14C]-L-leucine uptake at LAT1 in human MCF7 cells. The format is cell-based.
In data set [12] the test system is MCF7. In words: Antiproliferative activity against human MCF7 cells assessed as reduction in cell viability at 100 measured after 24 hrs by resazurin dye-based fluorimetric analysis. The format is functional. The procedure, abridged:
as §2

The target in data set [13] is T1, Large neutral amino acids transporter small subunit 1. Nature of the data set: Inhibition of LAT1 in human MCF7 cells assessed as potentiation of cisplatin-induced antiproliferative activity by measuring reduction in cell viability at 100 uM measured after 72 hrs by resazurin dye-based fluorimetric analysis. The procedure, abridged: as §1
In data set [14] the test system is MCF7. Nature of the data set: Antiproliferative activity against human MCF7 cells assessed as reduction in cell viability at 100 measured after 48 hrs by resazurin dye-based fluorimetric analysis. In kind it is functional. The method in brief:
as §2

The target of data set [15] is T1, Large neutral amino acids transporter small subunit 1. In words: Competitive inhibition of [14C]-L-leucine uptake at LAT1 in human MCF7 cells preincubated for 5 mins followed by addition of substrate measured during 5 mins by liquid scintillation counting. The format is cell-based.
Data set [16] shares this target. In words: Inhibition of LAT1 in human MCF7 cells assessed as potentiation of bestatin-induced antiproliferative activity by measuring reduction in cell viability at 100 uM measured after 48 hrs by resazurin dye-based fluorimetric analysis. The procedure, abridged:
as §1

For data set [17] the target is unchanged. In words: Inhibition of LAT1 in human MCF7 cells assessed as potentiation of bestatin-induced antiproliferative activity by measuring reduction in cell viability at 100 uM measured after 72 hrs by resazurin dye-based fluorimetric analysis. The procedure, abridged:
as §1

pIC50: −log10 of the molar value. Activity calls are given as the source filed them. No cut-off for these calls is given here.

By pIC50 is commonly meant −log10 of the IC50, conventionally taken in molar units.

T1 sequence (Q01650 whole entry): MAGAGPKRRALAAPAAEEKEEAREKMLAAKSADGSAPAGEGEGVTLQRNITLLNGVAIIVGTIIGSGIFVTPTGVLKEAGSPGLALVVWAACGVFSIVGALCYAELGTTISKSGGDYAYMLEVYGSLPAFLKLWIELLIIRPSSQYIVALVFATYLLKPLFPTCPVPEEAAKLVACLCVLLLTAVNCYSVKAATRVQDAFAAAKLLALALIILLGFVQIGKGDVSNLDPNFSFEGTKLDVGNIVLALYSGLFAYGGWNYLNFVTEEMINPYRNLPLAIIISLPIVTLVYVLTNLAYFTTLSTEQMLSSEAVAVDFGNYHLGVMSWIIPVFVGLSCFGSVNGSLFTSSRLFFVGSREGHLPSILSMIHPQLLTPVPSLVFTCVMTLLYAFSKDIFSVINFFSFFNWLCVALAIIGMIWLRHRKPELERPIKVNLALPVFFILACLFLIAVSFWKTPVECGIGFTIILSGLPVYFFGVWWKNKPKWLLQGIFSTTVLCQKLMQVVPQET

`Nc1cc(COc2c(Cl)cc(C[C@H](N)C(=O)O)cc2Cl)c2oc(-c3ccccc3)nc2c1`: the negative logarithm of the IC50 (pIC50) in data set [1] is 4.16; in data set [3] it was 6.10; with HT-29, 5.39. In addition, the “Ratio IC50” value in data set [2] and in [4] was 68 - 87 in each case.

As for `NC1(C(=O)O)CC2CCC1C2` (centres undefined), the Activity in [5] was 35.9%; with MCF7 [7] it was “Dose-dependent effect”; in data set [9], 30.8%; with MCF7 [10], 24.1%; with MCF7 [12], 13.9%; in data set [13], 42.7%. Besides, the Activity in data set [17] came to 3.13%. Besides, the result (in data set [6]; in the data set with MCF7 [14]; in [16]) was inactive. In addition, the figures for the pIC50 (with MCF7 [7]; in [15]) were 3.44 and 3.95, respectively. Besides, the Drug uptake in data set [8] turned out to be 11.9 nmol/mg. Further, the Ratio IC50 in data set [11] lay within 6 to 6.2.

`CC(C)C[C@H](NC(=O)[C@@H](O)[C@H](N)Cc1ccccc1)C(=O)O` [UBENIMEX]: the Activity entry is “Dose-dependent effect” with MCF7 [7], 3.4% with MCF7 [12] and 7.5% in the data set with MCF7 [14]. In the data set with MCF7 [7], the pIC50 is 3.27. Besides, the outcome in the data set with MCF7 [10] was inactive.

For the origin of these results see ChEMBL document CHEMBL4425108, “A Selective and Slowly Reversible Inhibitor of l-Type Amino Acid Transporter 1 (LAT1) Potentiates Antiproliferative Drug Efficacy in Cancer Cells” (J Med Chem, 2016).
